Results: ChEMBL document CHEMBL1833940, “Discovery of 3-(2,6-dichloro-3,5-dimethoxy-phenyl)-1-{6-[4-(4-ethyl-piperazin-1-yl)-phenylamino]-pyrimidin-4-yl}-1-methyl-urea (NVP-BGJ398), a potent and selective inhibitor of the fibroblast growth factor receptor family of receptor tyrosine kinase” (J Med Chem, 2011)
Activity calls are given as the source filed them. No cut-off for these calls is given here.

How the values were obtained:
[1] = molecular target: Tyrosine-protein kinase SYK (Homo sapiens, UniProt P43405); assay: Inhibition of recombinant SYK
How it was run: (§1)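 Purified recombinant kinases under optimized conditions, with peptide substrates and ATP at each kinase's Km. Phosphorylation was read out by microfluidic mobility shift, and IC50 values were obtained.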

Rattus norvegicus [2] = assay: Toxicity in nude Rowett rat xenografted with human RT112 cells assessed as body weight loss at 5 mg/kg, po qd administered for 20 days; format: organism-based, RT-112; set-up: dose 5 mg/kg, route oral; settings: in vivo, 480 h
How it was run: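 Female nude Rowett rats carried subcutaneous RT112 tumors (1 × 10^6 cells in Matrigel), starting at about 100 mm3. The monophosphate salt was gavaged daily for 20 days at 5, 10 or 15 mg/kg (free base) in acetate buffer pH 4.6/PEG300 (1:1), n = 8. Body weight and morbidity were monitored; ANOVA with Dunnett's test.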

[3] = molecular target: Proto-oncogene tyrosine-protein kinase receptor Ret (Homo sapiens, UniProt P07949); assay: Inhibition of recombinant RET
How it was run: (§2)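 Purified recombinant kinases were tested under optimized conditions with peptide substrates. ATP was set at each kinase's Km. Phosphorylation was read out by microfluidic mobility shift, and IC50 values were determined.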

Cytochrome P450 2C19 = Cytochrome P450 2C19 (Homo sapiens, UniProt P33261); assay: Inhibition of CYP2C19 using CEC as substrate; format: ADME
How it was run: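 Human CYP450 inhibition was measured with isoform-specific fluorogenic probe substrates: CEC for 1A2 and 2C19, MFC for 2C9, AMMC for 2D6. Incubation was at 37 °C with an NADPH-regenerating system in 384-well format. Metabolite was quantified by fluorescence, and IC50 was obtained by curve fitting.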

[4] = Half life in plasma of RT112/luc1 cells implanted athymic nude mouse at 20 mg/kg, po by LC/MS/MS analysis; format: ADME, organism-based; set-up: dose 20 mg/kg, route oral
How it was run: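 Female athymic nude mice carried subcutaneous RT112/luc1 tumors (5 × 10^6 cells in HBSS with 50% Matrigel, right flank; about 300–400 mm3). Dosed by oral gavage at 20 mg/kg as a suspension in PEG300/D5W (2:1, v/v). Groups (n = 4) were sacrificed at 0.083–24 h.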

RT-4 = assay: Antiproliferative activity against human RT4 cells overexpressing wild type FGFR3 after 72 hrs; format: functional, cell-based; settings: RT-4, 72 h
How it was run: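 Bladder cancer lines from ATCC or DSMZ were seeded in 96-well plates (RT4, RT112 at 8500 cells/well; others at 5000 cells/well) in growth medium. Compound dilutions or DMSO were added 24 h later and incubated 72 h. Cells were fixed with glutaraldehyde, stained with 0.05% methylene blue and eluted with 3% HCl, then OD650 nm was read.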

[5] = molecular target: Casein kinase I isoform gamma-3 (Homo sapiens, UniProt Q9Y6M4); assay: Inhibition of recombinant CK1-gamma3
How it was run: (§3)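 Purified recombinant kinases under optimized conditions with peptide substrates. ATP was set at each kinase's Km. Phosphorylation was read by microfluidic mobility-shift separation of substrate and product; IC50 determined.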

RT-112 [6] = assay: Antitumor activity against human RT112 cells xenografted in nude Rowett rat assessed as tumour stasis at 5 mg/kg, po qd administered for 20 days; format: functional, organism-based; set-up: dose 5 mg/kg
How it was run: (§4)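 Female nude Rowett rats aged 6–9 weeks were given 1×10^6 RT112 cells subcutaneously in HBSS/50% Matrigel. Treatment began at about 100 mm3 mean tumor volume (n = 8): monophosphate salt in acetate buffer pH 4.6/PEG300 (1:1) by gavage, 5 mL/kg, at 5, 10, 15 mg/kg/qd free base for 20 days. Tumors were measured by caliper (L×W×H×π/6). Readouts were T/C and % regression from start volume.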

[7] = molecular target: ALK tyrosine kinase receptor (Homo sapiens, UniProt Q9UM73); assay: Inhibition of recombinant ALK; how it was run: as §1
Rattus norvegicus [8] = assay: Inhibition of FGFR autophosphorylation in RT112 tumor bearing po dosed nude rowett rat assessed as decrease in pMAPK concentration administered as a single dose by Western blot analysis; format: functional, organism-based
How it was run: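 RT112 subcutaneous xenografts in female nude Rowett rats (n = 4). Single oral gavage of the monophosphate salt at 4.25 or 8.51 mg/kg (free base equivalents) in acetic acid–acetate buffer pH 4.6/PEG300 (1:1). Tumors were collected at time points up to 24 h, frozen, homogenized and lysed. Western blots probed pFRS2(Tyr196) and pMAPK, with total FRS2, total MAPK or β-tubulin as loading controls.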

[9] = molecular target: Serine/threonine-protein kinase mTOR (Homo sapiens, UniProt P42345); assay: Inhibition of recombinant mTOR by luminescent kinase assay
[10] = Volume of distribution at steady state in RT112/luc1 cells implanted athymic nude mouse at 5 mg/kg, iv by LC/MS/MS; format: ADME, organism-based; set-up: dose 5 mg/kg, route intravenous; settings: in vivo, read-out: Vdss
How it was run: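 Female athymic nude mice carrying subcutaneous RT112/luc1 tumors (ca. 300–400 mm3). Dosing was 5 mg/kg iv by tail vein in NMP/PEG200 (1:9) or 20 mg/kg by oral gavage as a suspension in PEG300/D5W (2:1). Groups (n = 4) were sacrificed from 0.083 to 24 h. Plasma and tumor were measured by LC-MS/MS (LOQ 5 ng/mL, 10 ng/g). Noncompartmental analysis used the linear trapezoidal AUC; F was calculated from dose-normalized AUC.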

RT-112 [11] = assay: Antitumor activity against human RT112 cells xenografted in athymic nude mouse assessed as tumor growth inhibition at 10 mg/kg, po administered for 12 days; format: functional, organism-based; set-up: dose 10 mg/kg
How it was run: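 Female HsdNpa:Athymic Nude-nu mice received RT112/luc1 cells (luciferase retroviral line; about 1–2×10^5 cells) into the bladder lumen. Oral treatment started 14 days after inoculation: suspension in PEG300/D5W (2:1) at 10 or 30 mg/kg/qd for 12 days. Tumor burden was measured by IVIS bioluminescence 10 min after iv D-luciferin. T/C was computed from change in light emission; ANOVA with Dunnett's test.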

[12] = molecular target: Non-receptor tyrosine-protein kinase TYK2 (Homo sapiens, UniProt P29597); assay: Inhibition of recombinant TYK2; how it was run: as §2
RT-112 [13] = assay: Antitumor activity against human RT112 cells xenografted in nude Rowett rat assessed as tumour regression at 10 mg/kg, po qd administered for 20 days; format: functional; how it was run: as §4
Tumour = assay: Drug uptake in tumour of nude Rowett rat bearing human RT112 cells at 8.51 mg/kg, po administered as a single dose after 24 hrs by LC-MS/MS analysis; format: ADME, organism-based, Neoplasm, RT-112; set-up: dose 8.51 mg/kg, route oral; settings: in vivo
How it was run: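 Nude Rowett rats bearing subcutaneous RT112 tumors (n = 4) received a single gavage of monophosphate salt at 4.25 or 8.51 mg/kg free base in acetate buffer pH 4.6/PEG300. Tumors were collected at intervals after dosing, frozen and homogenized in an equal volume of ice-cold PBS. Compound levels were measured by LC-MS/MS (LOQ 3 ng/mL).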

[14] = molecular target: Receptor tyrosine-protein kinase erbB-2 (Homo sapiens, UniProt P04626); assay: Inhibition of recombinant ERBB2; how it was run: as §3
Receptor tyrosine-protein kinase erbB-2, sequence (P04626 whole entry): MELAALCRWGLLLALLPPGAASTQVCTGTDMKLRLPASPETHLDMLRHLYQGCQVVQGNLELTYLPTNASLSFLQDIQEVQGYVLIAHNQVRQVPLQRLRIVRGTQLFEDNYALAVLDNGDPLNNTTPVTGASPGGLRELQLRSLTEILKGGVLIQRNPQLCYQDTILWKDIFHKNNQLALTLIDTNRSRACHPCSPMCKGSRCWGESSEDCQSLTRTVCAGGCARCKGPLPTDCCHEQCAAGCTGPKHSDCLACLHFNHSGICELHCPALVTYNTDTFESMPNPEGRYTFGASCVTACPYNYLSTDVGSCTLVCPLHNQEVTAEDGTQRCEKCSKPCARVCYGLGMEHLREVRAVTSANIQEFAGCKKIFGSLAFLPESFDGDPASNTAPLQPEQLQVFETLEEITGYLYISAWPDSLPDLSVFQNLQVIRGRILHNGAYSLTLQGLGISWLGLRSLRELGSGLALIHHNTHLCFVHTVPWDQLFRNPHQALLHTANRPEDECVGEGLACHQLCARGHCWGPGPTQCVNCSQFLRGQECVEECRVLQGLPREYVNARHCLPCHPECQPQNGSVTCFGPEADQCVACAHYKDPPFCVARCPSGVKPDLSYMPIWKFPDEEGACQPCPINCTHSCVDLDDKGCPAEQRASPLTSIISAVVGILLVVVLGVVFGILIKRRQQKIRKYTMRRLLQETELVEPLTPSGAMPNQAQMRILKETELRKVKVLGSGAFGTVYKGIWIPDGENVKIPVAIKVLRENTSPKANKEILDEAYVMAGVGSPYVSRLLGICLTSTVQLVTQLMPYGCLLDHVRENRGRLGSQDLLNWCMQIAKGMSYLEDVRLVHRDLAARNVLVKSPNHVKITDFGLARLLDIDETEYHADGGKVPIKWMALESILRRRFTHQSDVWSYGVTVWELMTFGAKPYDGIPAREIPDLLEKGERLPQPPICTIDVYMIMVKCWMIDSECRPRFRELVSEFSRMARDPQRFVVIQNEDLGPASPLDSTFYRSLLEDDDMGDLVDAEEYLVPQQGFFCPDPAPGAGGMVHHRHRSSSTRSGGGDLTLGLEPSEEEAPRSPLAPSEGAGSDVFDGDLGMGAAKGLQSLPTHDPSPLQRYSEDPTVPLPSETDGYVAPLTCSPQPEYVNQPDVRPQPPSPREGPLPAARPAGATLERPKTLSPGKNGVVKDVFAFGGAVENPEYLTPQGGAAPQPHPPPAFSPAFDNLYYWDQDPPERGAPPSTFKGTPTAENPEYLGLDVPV

Non-receptor tyrosine-protein kinase TYK2, sequence (P29597 whole entry): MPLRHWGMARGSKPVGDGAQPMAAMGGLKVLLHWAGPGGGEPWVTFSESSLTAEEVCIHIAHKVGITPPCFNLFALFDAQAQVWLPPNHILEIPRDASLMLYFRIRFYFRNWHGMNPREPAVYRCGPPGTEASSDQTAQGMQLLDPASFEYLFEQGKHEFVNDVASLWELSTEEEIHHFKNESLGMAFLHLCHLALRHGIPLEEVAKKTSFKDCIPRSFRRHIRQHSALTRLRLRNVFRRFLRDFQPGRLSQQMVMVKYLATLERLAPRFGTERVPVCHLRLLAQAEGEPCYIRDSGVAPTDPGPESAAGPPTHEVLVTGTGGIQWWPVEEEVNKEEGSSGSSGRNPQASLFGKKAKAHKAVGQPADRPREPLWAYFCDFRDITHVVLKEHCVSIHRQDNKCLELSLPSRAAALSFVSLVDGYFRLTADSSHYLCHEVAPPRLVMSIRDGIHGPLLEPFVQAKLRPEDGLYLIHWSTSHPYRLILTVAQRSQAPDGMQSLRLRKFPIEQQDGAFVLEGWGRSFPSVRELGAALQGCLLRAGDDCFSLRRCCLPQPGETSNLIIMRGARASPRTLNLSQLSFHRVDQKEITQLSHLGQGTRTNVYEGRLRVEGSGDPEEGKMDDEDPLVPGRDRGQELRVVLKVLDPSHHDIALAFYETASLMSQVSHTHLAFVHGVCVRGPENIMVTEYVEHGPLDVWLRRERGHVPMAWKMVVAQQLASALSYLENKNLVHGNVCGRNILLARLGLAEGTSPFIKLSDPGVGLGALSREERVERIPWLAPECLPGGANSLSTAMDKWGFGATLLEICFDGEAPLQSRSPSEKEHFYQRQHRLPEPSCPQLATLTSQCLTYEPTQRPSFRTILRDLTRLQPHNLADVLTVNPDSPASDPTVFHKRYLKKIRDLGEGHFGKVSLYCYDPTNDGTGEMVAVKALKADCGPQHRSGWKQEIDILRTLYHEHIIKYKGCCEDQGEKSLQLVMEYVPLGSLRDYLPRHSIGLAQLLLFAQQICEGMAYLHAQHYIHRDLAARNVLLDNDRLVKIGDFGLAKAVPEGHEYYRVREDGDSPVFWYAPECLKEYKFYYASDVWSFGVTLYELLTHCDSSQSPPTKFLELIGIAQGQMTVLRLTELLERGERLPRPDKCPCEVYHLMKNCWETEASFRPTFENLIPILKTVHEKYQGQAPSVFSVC
Proto-oncogene tyrosine-protein kinase receptor Ret, sequence (P07949 whole entry): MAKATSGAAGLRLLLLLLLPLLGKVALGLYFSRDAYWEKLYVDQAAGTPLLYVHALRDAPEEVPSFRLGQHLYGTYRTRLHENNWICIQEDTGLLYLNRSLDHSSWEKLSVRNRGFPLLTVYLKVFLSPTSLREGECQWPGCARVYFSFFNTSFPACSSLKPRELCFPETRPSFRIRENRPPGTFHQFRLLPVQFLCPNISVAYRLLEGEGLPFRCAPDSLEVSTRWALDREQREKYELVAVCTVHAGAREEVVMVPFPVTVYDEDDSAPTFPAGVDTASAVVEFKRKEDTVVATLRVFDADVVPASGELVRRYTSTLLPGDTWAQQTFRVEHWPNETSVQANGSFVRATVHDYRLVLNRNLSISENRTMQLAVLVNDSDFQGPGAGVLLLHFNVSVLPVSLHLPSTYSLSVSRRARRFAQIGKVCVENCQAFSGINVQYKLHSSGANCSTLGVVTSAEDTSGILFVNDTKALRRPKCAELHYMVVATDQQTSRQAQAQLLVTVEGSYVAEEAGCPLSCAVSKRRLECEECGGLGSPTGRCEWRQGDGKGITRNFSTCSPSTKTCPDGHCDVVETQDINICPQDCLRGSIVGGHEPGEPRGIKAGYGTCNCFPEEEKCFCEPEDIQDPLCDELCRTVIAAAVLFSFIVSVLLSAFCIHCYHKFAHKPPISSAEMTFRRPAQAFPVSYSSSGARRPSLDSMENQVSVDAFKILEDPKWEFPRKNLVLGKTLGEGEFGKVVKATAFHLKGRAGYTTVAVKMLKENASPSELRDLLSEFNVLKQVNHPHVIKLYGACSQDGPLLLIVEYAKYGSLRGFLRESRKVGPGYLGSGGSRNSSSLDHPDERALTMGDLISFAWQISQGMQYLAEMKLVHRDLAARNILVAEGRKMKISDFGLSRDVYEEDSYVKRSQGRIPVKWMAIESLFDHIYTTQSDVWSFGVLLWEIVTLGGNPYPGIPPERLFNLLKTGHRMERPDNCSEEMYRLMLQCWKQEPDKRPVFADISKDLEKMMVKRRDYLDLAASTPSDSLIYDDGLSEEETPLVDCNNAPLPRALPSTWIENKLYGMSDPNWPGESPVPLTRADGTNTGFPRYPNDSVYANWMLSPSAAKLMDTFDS
Cytochrome P450 2C19, sequence (P33261 whole entry, canonical isoform): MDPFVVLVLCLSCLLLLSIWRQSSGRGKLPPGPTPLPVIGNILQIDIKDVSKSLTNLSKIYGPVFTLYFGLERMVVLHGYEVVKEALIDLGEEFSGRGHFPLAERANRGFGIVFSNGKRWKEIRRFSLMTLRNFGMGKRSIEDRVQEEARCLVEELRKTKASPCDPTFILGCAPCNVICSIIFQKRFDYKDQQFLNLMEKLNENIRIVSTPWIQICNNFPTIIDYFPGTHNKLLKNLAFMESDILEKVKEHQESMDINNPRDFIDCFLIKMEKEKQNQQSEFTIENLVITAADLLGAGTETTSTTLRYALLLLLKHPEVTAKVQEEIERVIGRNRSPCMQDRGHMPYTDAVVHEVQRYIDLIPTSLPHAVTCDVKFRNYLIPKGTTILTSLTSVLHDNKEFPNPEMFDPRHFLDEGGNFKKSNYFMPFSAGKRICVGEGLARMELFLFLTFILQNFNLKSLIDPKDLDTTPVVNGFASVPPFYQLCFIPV
Casein kinase I isoform gamma-3, sequence (Q9Y6M4 whole entry, canonical isoform): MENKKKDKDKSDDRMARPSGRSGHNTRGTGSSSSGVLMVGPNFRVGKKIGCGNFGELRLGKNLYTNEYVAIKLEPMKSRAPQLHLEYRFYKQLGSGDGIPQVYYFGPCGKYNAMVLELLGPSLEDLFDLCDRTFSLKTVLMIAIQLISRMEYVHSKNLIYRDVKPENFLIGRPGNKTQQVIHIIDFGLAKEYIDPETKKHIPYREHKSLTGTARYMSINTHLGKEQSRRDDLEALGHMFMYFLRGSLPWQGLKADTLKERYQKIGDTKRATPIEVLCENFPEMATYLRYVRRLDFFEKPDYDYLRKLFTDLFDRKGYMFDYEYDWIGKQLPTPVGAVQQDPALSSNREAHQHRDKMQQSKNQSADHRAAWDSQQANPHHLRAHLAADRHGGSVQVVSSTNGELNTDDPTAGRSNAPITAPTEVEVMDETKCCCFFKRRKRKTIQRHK

IC50 [1]: > 10 µM
IC50 [3]: > 10 µM
IC50 (Cytochrome P450 2C19): > 10 µM
half-life [4]: 4.3 h
IC50 [5]: > 10 µM
IC50 [7]: > 10 µM
IC50 [9]: > 10 µM
Vd [10]: 26 L/kg
IC50 [12]: > 10 µM
Drug uptake (Tumour): 0.32 nmol/g
IC50 [14]: > 10 µM
Structure (SMILES): CCN1CCN(c2ccc(Nc3cc(N(C)C(=O)Nc4c(Cl)c(OC)cc(OC)c4Cl)ncn3)cc2)CC1.O=P(O)(O)O [INFIGRATINIB PHOSPHATE]
Activity (Rattus norvegicus [2]): Non-toxic
IC50 (RT-4): 0.03 µM
Activity (RT-112 [6]): Active
inhibition (Rattus norvegicus [8]): Dose-dependent effect
inhibition (RT-112 [11]): Active
Activity (RT-112 [13]): 66%
